Values joined by “and” are separate entries in the source; they are usually repeats but may differ in a detail not shown here. Equal values may be shown once.
How the values were obtained:
[1] = Solubility was determined; assay type: physicochemical
P388 [2] = test: Compound was tested for antitumor activity in P-388 lymphocytic leukemia system at 200 mg/kg dose levels per injection; 0/6; assay type: functional, Mus musculus
How it was run: (§1)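 P-388 leukemia in animals, Q01D×09 schedule: dose given daily for 9 days, in mg/kg per injection. Read-outs are survivors on day 4 (live/total animals), body-weight difference test minus control (g), and % T/C (median lifetime of treated ÷ median lifetime of controls × 100). Some compounds were tested in independent runs at different times.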

P388 [3] = test: Compound was tested for antitumor activity in P-388 lymphocytic leukemia system at 12.5 mg/kg dose levels per injection; 6/6; assay type: functional, Mus musculus; how it was run: as §1
P388 [4] = test: Compound was tested for antitumor activity in P-388 lymphocytic leukemia system at 100 mg/kg dose levels per injection; Toxic; assay type: functional, organism-based; design: dose 100 mg/kg; conditions: Mus musculus
How it was run: (§2)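 P-388 leukemia in vivo, dosed Q01D×09 (one injection daily for 9 days, mg/kg per injection). Activity is %T/C, the median lifetime of treated animals divided by that of controls, ×100. Live animals on day 4 were counted against the total (survivors day 4). Repeat tests were done independently at different times.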

P388 [5] = test: Antitumor activity in P-388 lymphocytic leukemia system at 25 mg/kg dose levels per injection.; assay type: functional, Mus musculus; how it was run: as §1
P388 [6] = test: (§3) Antitumor activity in P-388 lymphocytic leukemia system at 50 mg/kg dose levels per injection.; assay type: functional, Mus musculus; how it was run: as §1
P388 [7] = test: Antitumor activity in P-388 lymphocytic leukemia system and the difference in body weight calculated at 100 mg/kg dose levels per injection.; assay type: functional, Mus musculus
P388 [8] = test: Compound was tested for antitumor activity in P-388 lymphocytic leukemia system and the difference in body weight was calculated at 12.5 mg/kg dose levels per injection; assay type: functional, Mus musculus
P388 [9] = test: Antitumor activity in P-388 lymphocytic leukemia system and the difference in body weight was calculated at 25 mg/kg dose levels per injection.; assay type: functional, Mus musculus
P388 [10] = test: Antitumor activity in P-388 lymphocytic leukemia system and the difference in body weight was calculated at 50 mg/kg dose levels per injection.; assay type: functional, Mus musculus
P388 [11] = test: Compound was tested for antitumor activity in P-388 lymphocytic leukemia system at 12.5 mg/kg dose levels per injection; assay type: functional, Mus musculus; how it was run: as §2
P388 [12] = test: Compound was tested for antitumor activity in P-388 lymphocytic leukemia system at 200 mg/kg dose levels per injection.; assay type: functional, organism-based; design: dose 200 mg/kg; conditions: Mus musculus; how it was run: as §2
P388 [13] = test: Antitumor activity in P-388 lymphocytic leukemia system at 25 mg/kg dose levels per injection; assay type: functional, Mus musculus; how it was run: as §2
P388 [14] = test: as §3; assay type: functional, Mus musculus; how it was run: as §2; remark: listed apart in the source
P388 [15] = test: Compound was tested for antitumor activity in P-388 lymphocytic leukemia system at 100 mg/kg dose levels per injection; 0/6; assay type: functional, Mus musculus; how it was run: as §1
P388 [16] = test: Compound was tested for antitumor activity in P-388 lymphocytic leukemia system at 100 mg/kg dose levels per injection; 3/6; assay type: functional, Mus musculus; how it was run: as §1
P388 [17] = test: Compound was tested for antitumor activity in P-388 lymphocytic leukemia system at 200 mg/kg dose levels per injection; 5/6; assay type: functional, Mus musculus; how it was run: as §1
P388 [18] = test: (§4) Antitumor activity in P-388 lymphocytic leukemia system at 100 mg/kg dose levels per injection.; assay type: functional, Mus musculus; how it was run: as §1
P388 [19] = test: as §4; assay type: functional, Mus musculus; how it was run: as §2; remark: listed apart in the source
P388 [20] = test: Compound was tested for antitumor activity in P-388 lymphocytic leukemia system at 50 mg/kg dose levels per injection;6/6; assay type: functional, Mus musculus; how it was run: as §1
P388 [21] = test: Antitumor activity in P-388 lymphocytic leukemia system and the difference in body weight was calculated at 200 mg/kg dose levels per injection.; assay type: functional, Mus musculus
P388 [22] = test: Compound was tested for antitumor activity in P-388 lymphocytic leukemia system. at 200 mg/kg dose levels per injection; Toxic; assay type: functional, organism-based; design: dose 200 mg/kg; conditions: Mus musculus; how it was run: as §2
[23] = Solubility was determined; INS= less than 0.1; assay type: physicochemical
P388 [24] = test: (§5) Antitumor activity in P-388 lymphocytic leukemia system at 200 mg/kg dose levels per injection.; assay type: functional, Mus musculus; how it was run: as §1
P388 [25] = test: Compound was tested for antitumor activity in P-388 lymphocytic leukemia system. at 400 mg/kg dose levels per injection; Toxic; assay type: functional, organism-based; design: dose 400 mg/kg; conditions: Mus musculus; how it was run: as §2
P388 [26] = test: Compound was tested for antitumor activity in P-388 lymphocytic leukemia system at 400 mg/kg dose levels per injection; 6/6; assay type: functional, Mus musculus; how it was run: as §1
P388 [27] = test: Compound was tested for antitumor activity in P-388 lymphocytic leukemia system. The difference in body weight was calculated at 25 mg/kg dose levels per injection; assay type: functional, Mus musculus
P388 [28] = test: Compound was tested for antitumor activity in P-388 lymphocytic leukemia system and the difference in body weight was calculated at 400 mg/kg dose levels per injection; assay type: functional, Mus musculus
P388 [29] = test: as §5; assay type: functional, Mus musculus; conditions: 200 mg/kg; how it was run: as §2
P388 [30] = test: Compound was tested for antitumor activity in P-388 lymphocytic leukemia system at 25 mg/kg dose levels per injection; assay type: functional, Mus musculus; how it was run: as §2
P388 [31] = test: Compound was tested for antitumor activity in P-388 lymphocytic leukemia system at 200 mg/kg dose levels per injection; 2/6; assay type: functional, Mus musculus; how it was run: as §1
P388 [32] = test: Compound was tested for antitumor activity in P-388 lymphocytic leukemia system at 200 mg/kg dose levels per injection; 4/6; assay type: functional, Mus musculus; how it was run: as §1
P388 [33] = test: Compound was tested for antitumor activity in P-388 lymphocytic leukemia system at 100 mg/kg dose levels per injection; 5/6; assay type: functional, Mus musculus; how it was run: as §1

Compound	Solubility [1]	T/C (P388 [4])	Survivors at day 4 (P388 [5])	Survivors at day 4 (P388 [6])	Weight difference (P388 [7])	Weight difference (P388 [10]; 50 mg/kg)	T/C (P388 [12])	T/C (P388 [13]; 25 mg/kg)	T/C (P388 [14]; 50 mg/kg)	Survivors at day 4 (P388 [18])	T/C (P388 [19])	Weight difference (P388 [7]; 100 mg/kg)	Weight difference (P388 [21]; 200 mg/kg)	further results
O=C1C2C3C=CC(C2C(=O)N1CO)C1C2C(=O)N(CO)C(=O)C2C31 (stereo not drawn)	0.8%	Toxic	6	6	-8.2 g	-5.6 g and -6.5 g	Toxic	140% and 157%	195% and 208%	–	–	–	–	Survivors at day 4 (P388 [2]): 0; Survivors at day 4 (P388 [3]): 6; Weight difference (P388 [8]): -0.7 g; Weight difference (P388 [9]; 25 mg/kg): -2.5 g and -3.3 g; T/C (P388 [11]): 105%; Survivors at day 4 (P388 [15]): 0; Survivors at day 4 (P388 [16]): 3
O=C1C2C3CCC(C2C(=O)N1CO)C1C2C(=O)N(CO)C(=O)C2C31 (stereo not drawn)	1%	–	6	–	-3.3 g	–	–	–	–	6	205%	–	–	Survivors at day 4 (P388 [17]): 5; Survivors at day 4 (P388 [20]): 6; Weight difference (P388 [21]): -4.7 g; Weight difference (P388 [9]): 0.1 g; Weight difference (P388 [10]): -1.8 g; T/C (P388 [13]): 102%; T/C (P388 [14]): 145%; T/C (P388 [22]): Toxic
O=C1C2C3C=CC(C2C(=O)N1CN1CCSCC1)C1C2C(=O)N(CN4CCSCC4)C(=O)C2C31 (stereo not drawn)	–	–	6	6	–	-1.4 g and -2.1 g	–	–	166% and 121%	6	–	-2.9 g and -2.1 g	-5.1 g and -5.2 g	Solubility [23]: Insoluble; Survivors at day 4 (P388 [24]): 6; T/C (P388 [25]): Toxic; T/C (P388 [19]; 100 mg/kg): 148% and 165%; Survivors at day 4 (P388 [26]): 6; Weight difference (P388 [27]): -1.3 g; Weight difference (P388 [28]): -5.7 g; T/C (P388 [29]): 166% and 194%; T/C (P388 [30]): 99%
O=C(O)CCC(=O)OCN1C(=O)C2C3C=CC(C2C1=O)C1C2C(=O)N(COC(=O)CCC(=O)O)C(=O)C2C31 (stereo not drawn)	–	Toxic	6	6	–	–	Toxic	103% and 107%	115% and 116%	6	165%	-4.4 g and -3.1 g	-6.7 g and -6.9 g	Survivors at day 4 (P388 [31]): 2; Survivors at day 4 (P388 [32]): 4; Survivors at day 4 (P388 [33]): 5
